Experimental data reported in ChEMBL document CHEMBL1140037, “Effect of cathepsin K inhibitors on bone resorption” (J Med Chem, 2008).
Active and inactive are the calls of the source. The calls are words filed in the database; no cut-off is given here.

Legend:
Cathepsin K [1] = molecular target: T1, Cathepsin K (Homo sapiens, UniProt P43235); test: Inhibition of human recombinant cathepsin K by fluorescence assay
T1 sequence (P43235 whole entry): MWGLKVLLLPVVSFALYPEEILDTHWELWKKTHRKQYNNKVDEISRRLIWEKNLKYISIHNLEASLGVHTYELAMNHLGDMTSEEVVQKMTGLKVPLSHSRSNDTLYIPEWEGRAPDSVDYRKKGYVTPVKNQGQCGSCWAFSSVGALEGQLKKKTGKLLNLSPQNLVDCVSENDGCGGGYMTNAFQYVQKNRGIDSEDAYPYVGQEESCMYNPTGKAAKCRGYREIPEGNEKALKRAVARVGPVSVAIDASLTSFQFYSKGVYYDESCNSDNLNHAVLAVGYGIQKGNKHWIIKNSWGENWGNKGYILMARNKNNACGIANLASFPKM
Outline: (§1)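 Recombinant human cathepsins K, L and S, inhibition read in a fluorescence assay; IC50 values reported.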

Procathepsin L = Procathepsin L (Homo sapiens, UniProt P07711); test: Inhibition of human recombinant cathepsin L by fluorescence assay; outline: as §1
Cathepsin S = Cathepsin S (Homo sapiens, UniProt P25774); test: Inhibition of human recombinant cathepsin S by fluorescence assay; outline: as §1
[2] = Half life in Sprague-Dawley rat at 1 mg/mL/kg, iv; format: ADME, organism-based; conditions: in vivo
[3] = Plasma clearance in Sprague-Dawley rat at 1 mg/mL/kg, iv; format: ADME, organism-based
[4] = Volume of distribution at steady state in Sprague-Dawley rat at 1 mg/mL/kg, iv; format: ADME, organism-based; conditions: in vivo, read-out: Vdss
[5] = Bioavailability in Sprague-Dawley rat at 3 mg/5 mL/kg, po; format: ADME, organism-based; conditions: in vivo
Rattus norvegicus [6] = test: Antibone resorptive activity in Sprague-Dawley rat assessed as inhibition of cathepsin K-mediated C-terminal telopeptidase of type 1 collagen degradation at 100 mg/kg/day, po for 11 days measured on 24 hrs after final administration by RatLaps ELISA; format: functional; set-up: scale not given: the % may be the effect or the level left
Outline: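 Intact rats dosed orally with 100 mg/kg once daily for 11 days. Urine collected for 24 h after the final dose on day 11; CTx measured by RatLaps ELISA. Inhibition expressed as percentage of vehicle-treated controls.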

[7] = Drug level in Sprague-Dawley rat serum at 100 mg/kg/day, po for 11 days measured on 25 hrs after final administration; format: ADME, organism-based; set-up: route oral; conditions: read-out: Drug uptake
Outline: (§2)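 Rats dosed orally with 100 mg/kg once daily for 11 days. Compound concentration in bone marrow and serum measured 25 h after the final dose on day 11. BM/serum ratio calculated from the two concentrations.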

[8] = Drug level in Sprague-Dawley rat bone marrow at 100 mg/kg/day, po for 11 days measured on 25 hrs after final administration; format: ADME, organism-based; set-up: route oral; conditions: read-out: Drug uptake; outline: as §2
[9] = Ratio of drug level in bone marrow to serum in po dosed Sprague-Dawley rat; format: ADME, organism-based; conditions: in vivo; outline: as §2
Cathepsin K [10] = molecular target: T2, Cathepsin K (Rattus norvegicus, UniProt O35186); test: Inhibition of rat recombinant cathepsin K expressed in Sf21 cells by fluorescence assay
T2 sequence (O35186 whole entry): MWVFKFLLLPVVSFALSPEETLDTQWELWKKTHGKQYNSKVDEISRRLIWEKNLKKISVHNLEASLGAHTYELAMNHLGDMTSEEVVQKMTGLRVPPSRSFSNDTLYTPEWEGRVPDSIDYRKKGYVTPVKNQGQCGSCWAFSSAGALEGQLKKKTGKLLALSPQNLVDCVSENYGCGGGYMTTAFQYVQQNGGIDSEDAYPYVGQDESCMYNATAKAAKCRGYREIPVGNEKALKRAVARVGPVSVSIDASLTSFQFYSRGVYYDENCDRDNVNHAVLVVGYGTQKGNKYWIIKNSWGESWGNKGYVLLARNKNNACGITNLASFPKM

[11] = Half life in Sprague-Dawley rat at 4 umol/mL/kg, iv; format: ADME, organism-based; conditions: in vivo
Outline: (§3)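 Male Sprague-Dawley rats, cassette dosing, iv and oral. Plasma levels by LC-MS/MS. Half-life is the noncompartmental terminal elimination estimate. Clearance, steady-state volume of distribution and bioavailability derived from the profiles.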

[12] = Plasma clearance in Sprague-Dawley rat at 4 umol/mL/kg, iv; format: ADME, organism-based; outline: as §3
[13] = Volume of distribution at steady state in Sprague-Dawley rat at 4 umol/mL/kg, iv; format: ADME, organism-based; conditions: in vivo, read-out: Vdss; outline: as §3
Rattus norvegicus [14] = test: (§4) Bioavailability in Sprague-Dawley rat at 10 umol/5 mL/kg, po; format: ADME, organism-based; conditions: in vivo; outline: as §3
[15] = as §4; format: ADME, organism-based; conditions: Sprague-Dawley, in vivo, 10 umol/5 mL/kg; outline: as §3
Cynomolgus monkey [16] = test: Antibone resorptive activity in cynomolgus monkey assessed as reduction of C-terminal telopeptidase of type 1 collagen degradation at 2 mg/kg/day, po measured before 8 hrs after first administration by CrossLaps ELISA; format: functional, organism-based; conditions: Macaca fascicularis
Outline: (§5)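 Cynomolgus monkeys given 2 mg/kg orally once daily for 14 days. CTx measured by CrossLaps ELISA before and 8 h after dosing on day 1 and on days 7 and 14, and at 24 h after the first dose. Vehicle group run in parallel to allow for daily CTx fluctuation. Means and SEM, n = 4, 5; t-test against vehicle control.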

Cynomolgus monkey [17] = test: Antibone resorptive activity in cynomolgus monkey assessed as reduction of C-terminal telopeptidase of type 1 collagen degradation at 2 mg/kg/day, po measured after 24 hrs after first administration by CrossLaps ELISA; format: functional, organism-based; conditions: Macaca fascicularis; outline: as §5
Cynomolgus monkey [18] = test: Antibone resorptive activity in cynomolgus monkey assessed as reduction of C-terminal telopeptidase of type 1 collagen degradation at 2 mg/kg/day, po measured before 8 hrs after 7 days of administration by CrossLaps ELISA; format: functional, organism-based; conditions: Macaca fascicularis; outline: as §5
Cynomolgus monkey [19] = test: Antibone resorptive activity in cynomolgus monkey assessed as reduction of C-terminal telopeptidase of type 1 collagen degradation at 2 mg/kg/day, po measured after 8 hrs after 7 days of administration by CrossLaps ELISA; format: functional, organism-based; conditions: Macaca fascicularis; outline: as §5
Cynomolgus monkey [20] = test: Antibone resorptive activity in cynomolgus monkey assessed as reduction of C-terminal telopeptidase of type 1 collagen degradation at 2 mg/kg/day, po measured before 8 hrs after 14 days of administration by CrossLaps ELISA; format: functional, organism-based; conditions: Macaca fascicularis; outline: as §5
Cynomolgus monkey [21] = test: Antibone resorptive activity in cynomolgus monkey assessed as reduction of cathepsin K-mediated C-terminal telopeptidase of type 1 collagen degradation at 2 mg/kg/day, po measured after 8 hrs after 14 days of administration by CrossLaps ELISA; format: functional, organism-based; conditions: Macaca fascicularis; outline: as §5
Cynomolgus monkey [22] = test: Toxicity in cynomolgus monkey at 2 mg/kg/day, po for 14 days; format: organism-based, Macaca fascicularis; set-up: route oral; conditions: in vivo, 336 h

Sequence of Cathepsin S (P25774 whole entry): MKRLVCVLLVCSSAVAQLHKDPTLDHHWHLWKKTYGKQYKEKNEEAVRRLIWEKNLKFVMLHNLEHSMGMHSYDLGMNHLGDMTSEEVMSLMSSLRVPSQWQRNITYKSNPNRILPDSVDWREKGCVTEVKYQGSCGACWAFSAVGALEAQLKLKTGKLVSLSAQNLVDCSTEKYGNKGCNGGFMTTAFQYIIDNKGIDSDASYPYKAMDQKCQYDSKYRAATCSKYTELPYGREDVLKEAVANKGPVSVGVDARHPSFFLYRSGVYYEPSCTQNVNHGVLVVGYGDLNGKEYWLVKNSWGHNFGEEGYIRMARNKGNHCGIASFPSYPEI
Sequence of Procathepsin L (P07711 whole entry): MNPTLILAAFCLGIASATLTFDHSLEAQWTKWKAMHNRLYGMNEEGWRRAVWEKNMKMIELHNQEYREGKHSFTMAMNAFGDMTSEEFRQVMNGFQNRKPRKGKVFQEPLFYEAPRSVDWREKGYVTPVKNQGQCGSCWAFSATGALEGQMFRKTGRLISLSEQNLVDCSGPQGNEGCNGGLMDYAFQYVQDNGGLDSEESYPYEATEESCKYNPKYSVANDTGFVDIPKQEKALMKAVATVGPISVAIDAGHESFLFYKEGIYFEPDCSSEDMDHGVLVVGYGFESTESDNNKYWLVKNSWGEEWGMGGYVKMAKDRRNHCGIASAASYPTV

SMILES | IC50 (Cathepsin K [1]) [nM] | IC50 (Procathepsin L) [nM] | IC50 (Cathepsin S) [nM] | concentration at 25 h [7] [nM] | concentration at 25 h [8] [nM] | Drug uptake [9] | IC50 (Cathepsin K [10]) [nM] | half-life [11] [h] | clearance [12] [mL/min/kg] | Vd [13] [L/kg] | bioavailability [15] [%] | half-life [2] [h] | clearance [3] [mL/min/kg] | Vd [4] [L/kg] | bioavailability [5] [%] | Activity (Rattus norvegicus [6]) [%] | also measured
COc1ccc2c(c1)C1(CCNCC1)C(=O)N2Cc1cc2cnc(C#N)nc2n1CC(C)(C)C | < 1 | > 1000 | > 1000 | 288 | 45800 | 159 | 44 | – | – | – | – | 4.9 | 182 | 73.6 | 29 | 68 | –
CC(C)(C)Cn1c(CN2C(=O)C3(CCNCC3)c3cc(F)ccc32)cc2cnc(C#N)nc21 | – | – | – | 1200 | 119000 | 99 | 78 | – | – | – | – | 6.6 | 132 | 78.4 | 36 | 36.2 | –
CC(C)(C)Cn1c(CN2C(=O)CC3(CCNCC3)C2=O)cc2cnc(C#N)nc21 | – | – | – | 960 | 33500 | 34.9 | 30 | – | – | – | – | 4.7 | 238 | 97.2 | 98 | 73.2 | Activity (Cynomolgus monkey [16]): Active; Activity (Cynomolgus monkey [17]): Active; Activity (Cynomolgus monkey [18]): Active; Activity (Cynomolgus monkey [19]): Active; Activity (Cynomolgus monkey [20]): Active; Activity (Cynomolgus monkey [21]): Active; Activity (Cynomolgus monkey [22]): Non-toxic
CC(C)(C)Cn1c(CN2CCC3(CC2)NC(=O)NC3=O)cc2cnc(C#N)nc21 | < 1 | > 1000 | > 1000 | 557 | 381 | 0.7 | – | 1.6 | 78.3 | 5.9 | 42 | – | – | – | – | -7.9 | –

Further lines, with some results ahead:

IC50 (Cathepsin K [1]) [nM] | IC50 (Procathepsin L) [nM] | IC50 (Cathepsin S) [nM] | concentration at 25 h [7] [nM] | concentration at 25 h [8] [nM] | Drug uptake [9] | IC50 (Cathepsin K [10]) [nM] | half-life [11] [h] | clearance [12] [mL/min/kg] | Vd [13] [L/kg] | bioavailability [15] [%] | SMILES | half-life [2] [h] | clearance [3] [mL/min/kg] | Vd [4] [L/kg] | bioavailability [5] [%] | Activity (Rattus norvegicus [6]) [%] | also measured
< 1 | > 1000 | > 1000 | – | – | – | 76 | 3.3 | 245 | 59.2 | – | CC(C)(C)Cn1c(CN2C(=O)NC3(CCNCC3)C2=O)cc2cnc(C#N)nc21 | – | – | – | – | – | Activity (Rattus norvegicus [14]): Not Active
< 1 | > 1000 | > 1000 | 545 | 832 | 1.5 | – | 1.9 | 45 | 6.7 | 58 | CCCN1C(=O)NC2(CCN(Cc3cc4cnc(C#N)nc4n3CC(C)(C)C)CC2)C1=O | – | – | – | – | 11.3 | –
– | – | – | 64 | 302 | 4.7 | 12 | 1.4 | 35 | 4.3 | 144 | CN1C(=O)NC2(CCN(Cc3cc4cnc(C#N)nc4n3CC(C)(C)C)CC2)C1=O | – | – | – | – | 6.8 | –
– | – | – | 133 | 17600 | 132 | 27 | 2.8 | 85 | 17.3 | 49 | CCCN1CCC2(CC1)NC(=O)N(Cc1cc3cnc(C#N)nc3n1CC(C)(C)C)C2=O | – | – | – | – | 89.9 | –
